Measured values published in ChEMBL document CHEMBL1126975 (J Med Chem, 1993).

Assays:
[1] = biological target: T1, Amine oxidase [flavin-containing] B (Rattus norvegicus, UniProt P19643); assay: In vitro inhibitory activity on rat brain MAO-B.
T1 sequence (P19643 whole entry): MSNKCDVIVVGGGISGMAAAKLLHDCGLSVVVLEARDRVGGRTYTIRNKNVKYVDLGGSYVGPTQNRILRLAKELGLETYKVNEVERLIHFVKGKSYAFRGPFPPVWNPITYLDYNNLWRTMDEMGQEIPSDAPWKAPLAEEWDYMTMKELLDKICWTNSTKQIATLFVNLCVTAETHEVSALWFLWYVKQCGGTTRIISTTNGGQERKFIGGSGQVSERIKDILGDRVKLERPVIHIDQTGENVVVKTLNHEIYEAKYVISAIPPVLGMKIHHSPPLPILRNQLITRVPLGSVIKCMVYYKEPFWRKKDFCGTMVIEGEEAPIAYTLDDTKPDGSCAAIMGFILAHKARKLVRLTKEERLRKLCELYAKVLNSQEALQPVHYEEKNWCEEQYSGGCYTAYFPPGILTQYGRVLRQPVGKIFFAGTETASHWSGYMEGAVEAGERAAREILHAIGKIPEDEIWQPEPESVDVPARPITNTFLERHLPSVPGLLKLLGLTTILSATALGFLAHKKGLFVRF
How it was run: (§1)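 Radiochemical assay at 37 °C, pH 7.4: MAO A with 10 μM [14C]5-HT, MAO B with 5 μM [14C]PEA. Drug preincubated 20 min with enzyme. Three experiments in duplicate.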

[2] = biological target: T2, Amine oxidase [flavin-containing] A (Rattus norvegicus, UniProt P21396); assay: In vitro inhibitory activity on rat brain by monoamine oxidase A (MAO-A); how it was run: as §1
T2 sequence (P21396 whole entry): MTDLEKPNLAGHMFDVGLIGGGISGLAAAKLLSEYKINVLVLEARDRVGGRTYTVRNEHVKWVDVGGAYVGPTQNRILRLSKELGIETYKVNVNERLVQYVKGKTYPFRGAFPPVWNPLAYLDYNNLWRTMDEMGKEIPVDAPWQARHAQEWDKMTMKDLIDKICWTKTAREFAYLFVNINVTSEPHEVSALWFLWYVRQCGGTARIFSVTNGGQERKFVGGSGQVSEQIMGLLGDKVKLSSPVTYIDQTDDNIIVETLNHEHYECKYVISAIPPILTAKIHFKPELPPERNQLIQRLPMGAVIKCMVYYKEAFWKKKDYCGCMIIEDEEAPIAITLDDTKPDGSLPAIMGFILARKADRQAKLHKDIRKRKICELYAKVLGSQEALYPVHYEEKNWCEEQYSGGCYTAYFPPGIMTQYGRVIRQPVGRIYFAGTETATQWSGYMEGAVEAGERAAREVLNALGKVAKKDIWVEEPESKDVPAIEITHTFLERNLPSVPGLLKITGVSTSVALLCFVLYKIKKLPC

[3] = biological target: T1, Amine oxidase [flavin-containing] B; assay: Ex-Vivo Time course of evaluation for the percentage inhibition of MAO-B for 48 hr at single dose 5 mg/kg through oral gavage; type: organism-based; parameters: dose 5 mg/kg, route oral
How it was run: (§2)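 Fasted male Sprague-Dawley rats (150 g) dosed orally by gavage, drug suspended in Tween 80 plus 0.5% methylcellulose; vehicle controls. The 100 mg/kg arm was dosed daily for 9 days. Four rats per time point; brains frozen and homogenized in 0.1 M phosphate pH 7.4. Assayed at 37 °C with 8 μM [14C]PEA for 1 min; toluene/ethyl acetate extraction. Percent inhibition vs control, mean ± SEM.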

[4] = biological target: T1, Amine oxidase [flavin-containing] B; assay: Ex-Vivo Time course of evaluation for the percentage inhibition of MAO-B for 1 hr at single dose 5 mg/kg through oral gavage; type: organism-based; parameters: dose 5 mg/kg, route oral; how it was run: as §2
[5] = biological target: T1, Amine oxidase [flavin-containing] B; assay: Ex-Vivo Time course of evaluation for the percentage inhibition of MAO-B for 0.5 hr at single dose 5 mg/kg through oral gavage; type: organism-based; parameters: dose 5 mg/kg, route oral; how it was run: as §2
[6] = biological target: T1, Amine oxidase [flavin-containing] B; assay: Ex-Vivo Time course of evaluation for the percentage inhibition of MAO-B for 4 hr at single dose 5 mg/kg through oral gavage; type: organism-based; parameters: dose 5 mg/kg, route oral; how it was run: as §2
[7] = biological target: T1, Amine oxidase [flavin-containing] B; assay: Ex-Vivo percentage inhibition of MAO-B after 24 hr single 5 mg/kg dose by oral gavage; type: organism-based; parameters: dose 5 mg/kg, route oral
How it was run: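 Ex vivo oral gavage in fasted male Sprague-Dawley rats (Tween 80 / 0.5% methylcellulose), four rats per group. Brain homogenate taken 24 h after dosing. MAO B assayed with 8 μM [14C]PEA, 1 min at 37 °C; percent inhibition vs vehicle control.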

[8] = biological target: T1, Amine oxidase [flavin-containing] B; assay: Ex-Vivo Time course of evaluation for the percentage inhibition of MAO-B for 0.5 hr at single dose 5 mg/kg through oral gavage (p<0.001); type: organism-based; parameters: dose 5 mg/kg, route oral; how it was run: as §2
[9] = biological target: T1, Amine oxidase [flavin-containing] B; assay: Ex-Vivo Time course of evaluation for the percentage inhibition of MAO-B for 1 hr at single dose 5 mg/kg through oral gavage (p<0.001); type: organism-based; parameters: dose 5 mg/kg, route oral; how it was run: as §2
[10] = biological target: T1, Amine oxidase [flavin-containing] B; assay: Ex-Vivo Time course of evaluation for the percentage inhibition of MAO-B for 4 hr at single dose 5 mg/kg through oral gavage (p<0.001); type: organism-based; parameters: dose 5 mg/kg, route oral; how it was run: as §2
[11] = biological target: T2, Amine oxidase [flavin-containing] A; assay: In Vitro evaluation for the inhibitory activity on rat brain by MAO-A at 100 uM; No Inhibition
How it was run: (§3)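 Male Sprague-Dawley rat brain crude mitochondrial fraction, 0.195 mg protein/mL. Radiochemical assay at 37 °C, pH 7.4: MAO A with 10 μM [14C]5-HT, MAO B with 5 μM [14C]PEA. Drug preincubated 20 min with enzyme. […] Three experiments in duplicate.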

[12] = biological target: T2, Amine oxidase [flavin-containing] A; assay: In Vitro evaluation for the inhibitory activity on rat brain by MAO-A at 100 uM; how it was run: as §3
[13] = biological target: T1, Amine oxidase [flavin-containing] B; assay: Ex-Vivo Time course of evaluation for the percentage inhibition of MAO-B for 4 hr at single dose 5 mg/kg through oral gavage [p<0.05 (Bonferroni''s test)]; type: organism-based; parameters: dose 5 mg/kg, route oral; how it was run: as §2
[14] = biological target: T1, Amine oxidase [flavin-containing] B; assay: Compound was evaluated for the time-dependence inhibition of MAO-B at 0 minute pre-incubation periods
How it was run: (§4)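 Male Sprague-Dawley rat brain crude mitochondrial fraction, MAO B. Drug preincubated with enzyme at 37 °C for 0, 20, 30 or 60 min, then radiochemical assay with 5 μM [14C]PEA at pH 7.4. IC50 read graphically from 9–12 concentrations; three experiments in duplicate.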

[15] = biological target: T1, Amine oxidase [flavin-containing] B; assay: Compound was evaluated for the time-dependence inhibition of MAO-B at 20 minutes pre-incubation periods; how it was run: as §4
[16] = biological target: T2, Amine oxidase [flavin-containing] A; assay: Compound was evaluated for the time-dependence inhibition of MAO-A at 60 minutes of preincubated period. values are same with or without pre-incubation
[17] = biological target: T1, Amine oxidase [flavin-containing] B; assay: Compound was evaluated for the time-dependence inhibition of MAO-B at 30 minutes pre-incubation periods; how it was run: as §4
[18] = biological target: T1, Amine oxidase [flavin-containing] B; assay: Compound was evaluated for the time-dependence inhibition of MAO-B at 60 minutes preincubation periods; how it was run: as §4
[19] = Selectivity for B form was estimated by the ratio of IC50 (MAO A) at 60 min to that of (MAO B)

**Q.** Which IC50 [1] does the source give for Cc1cccc(COc2ccc(-c3nn(CCC#N)c(=S)o3)cc2)c1 here?
**A.** 66 nM

**Q.** And the IC50 [2]?
**A.** 14000 nM

**Q.** For N#CCCN1N=C(c2ccc(OCc3ccccc3)cc2)OCC1=S, which inhibition at 5 mg/kg [3] is on record?
**A.** 9%

**Q.** And the IC50 [1]?
**A.** 140 nM

**Q.** And the inhibition at 5 mg/kg [4]?
**A.** 3%

**Q.** What about the IC50 [2] of the same compound?
**A.** 25000 nM

**Q.** And the inhibition at 5 mg/kg [5]?
**A.** 12%

**Q.** And the inhibition at 5 mg/kg [6]?
**A.** 5%

**Q.** What about the inhibition at 5 mg/kg [7] of the same compound?
**A.** -4%

**Q.** For N#CCCn1nc(-c2ccc(OCc3cccc(Cl)c3)cc2)oc1=S, which IC50 [1] is on record?
**A.** 160 nM

**Q.** And the IC50 [2]?
**A.** 11000 nM

**Q.** For COc1ccc(COc2ccc(-c3nn(CCC#N)c(=S)o3)cc2)cc1, which IC50 [1] is on record?
**A.** 910 nM

**Q.** And the IC50 [2]?
**A.** 4800 nM

**Q.** With N#CCCn1nc(-c2ccc(OCc3ccc(Cl)cc3)cc2)oc1=O as the compound, how does the inhibition at 5 mg/kg [8] read?
**A.** 30%

**Q.** What about the inhibition at 5 mg/kg [3] of the same compound?
**A.** 6%

**Q.** What about the IC50 [1] of the same compound?
**A.** 7.5 nM

**Q.** And the inhibition at 5 mg/kg [9]?
**A.** 54%

**Q.** What about the IC50 [2] of the same compound?
**A.** 3300 nM

**Q.** And the inhibition at 5 mg/kg [7]?
**A.** -6%

**Q.** What about the inhibition at 5 mg/kg [10] of the same compound?
**A.** 47%

**Q.** Which IC50 [1] does the source give for N#CCCN1N=C(c2ccc(OCc3cccc(Cl)c3)cc2)OCC1=O here?
**A.** 13 nM

**Q.** What about the IC50 [2] of the same compound?
**A.** 13000 nM

**Q.** Which results are given for Cc1cccc(COc2ccc(C3=NN(CCC#N)C(=O)CO3)cc2)c1?
**A.** IC50 [1]: 31 nM; IC50 [2]: 40000 nM

**Q.** Which results are given for N#CCCN1N=C(c2ccc(OCc3ccccc3)cc2)OCC1=O?
**A.** inhibition at 5 mg/kg [3]: 16%; IC50 [1]: 18 nM; inhibition at 5 mg/kg [4]: 31%; IC50 [2]: 160000 nM; inhibition at 5 mg/kg [5]: 21%; inhibition at 5 mg/kg [6]: 22%; inhibition at 5 mg/kg [7]: 23%

**Q.** With N#CCn1nc(-c2ccc(OCc3ccccc3)cc2)oc1=O as the compound, how does the IC50 [11] read?
**A.** Not Active

**Q.** What about the IC50 [1] of the same compound?
**A.** 60 nM

**Q.** For CC(C#N)n1nc(-c2ccc(OCc3ccccc3)cc2)oc1=O (configuration not stated), which IC50 [1] is on record?
**A.** 48000 nM

**Q.** And the inhibition at 100 µM [12]?
**A.** 4%

**Q.** Which results are given for N#CCCn1nc(-c2ccc(OCc3cccc(Cl)c3)cc2)oc1=O?
**A.** inhibition at 5 mg/kg [3]: 4%; IC50 [1]: 12 nM; inhibition at 5 mg/kg [9]: 36%; IC50 [2]: 7400 nM; inhibition at 5 mg/kg [13]: 29%; inhibition at 5 mg/kg [5]: 1%; inhibition at 5 mg/kg [7]: -7%

**Q.** Which IC50 [11] does the source give for N#CCCCn1nc(-c2ccc(OCc3ccccc3)cc2)oc1=O here?
**A.** Not Active

**Q.** And the IC50 [1]?
**A.** 410 nM

**Q.** For N#CCCn1nc(-c2ccc(OCc3ccccc3)cc2)sc1=O, which inhibition at 5 mg/kg [3] is on record?
**A.** 9%

**Q.** What about the IC50 [1] of the same compound?
**A.** 8 nM

**Q.** And the inhibition at 5 mg/kg [4]?
**A.** 52%

**Q.** What about the IC50 [2] of the same compound?
**A.** 45000 nM

**Q.** And the inhibition at 5 mg/kg [5]?
**A.** 44%

**Q.** And the inhibition at 5 mg/kg [6]?
**A.** 45%

**Q.** And the inhibition at 5 mg/kg [7]?
**A.** 15%

**Q.** For N#CCCN1N=C(c2ccc(OCc3ccc([N+](=O)[O-])cc3)cc2)OCC1=O, which IC50 [1] is on record?
**A.** 300 nM

**Q.** What about the IC50 [2] of the same compound?
**A.** 2000 nM

**Q.** Which results are given for O=c1oc(-c2ccc(OCc3ccccc3)cc2)nn1CCO?
**A.** IC50 [1]: 3.7 nM; IC50 [14]: 33 nM; inhibition at 5 mg/kg [4]: 82%; IC50 [2]: 140000 nM; IC50 [15]: 4.6 nM; IC50 [16]: 140000 nM; IC50 [17]: 4.4 nM; IC50 [18]: 4.6 nM; inhibition at 5 mg/kg [5]: 65%; inhibition at 5 mg/kg [6]: 70%; Selectivity [19]: 30400; inhibition at 5 mg/kg [7]: 8%

**Q.** Which IC50 [1] does the source give for COc1ccc(COc2ccc(-c3nn(CCC#N)c(=O)o3)cc2)cc1 here?
**A.** 27 nM

**Q.** And the IC50 [2]?
**A.** 16000 nM
